Each block holds one compound with its values, some of them ahead of it. The source made the active and inactive calls. No cut-off for these calls is given here.
Assays:
[1] = test system: A 172; assay: Antimigratory activity in human A172 cells assessed as velocity of migration at 5 uM measured up to 20 hrs by wound scratch assay (reference value: 2650 to 3123 micrometer/hr); assay type: functional
Procedure, shortened: (§1)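 Wound-healing migration assay: cell movement across the wound is measured as velocity (µm/h). Compounds were tested at 0, 1.0, 5.0 and 10.0 µM. Values are mean ± SEM of 3 independent experiments.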

[2] = test system: U-251; assay: Cytotoxicity against human U251 cells assessed as reduction in cell viability after 3 days by Alamar blue assay; assay type: functional, cell-based; conditions: U-251, 72 h
[3] = test system: RN1; assay: (§2) Anticlonogenic activity against patient-derived RN1 cells after 10 to 12 days by toluidine blue staining based assay; assay type: functional, cell-based; conditions: Homo sapiens
Procedure, shortened: (§3)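 Cells were exposed to compound for 10 days, then colonies were fixed, stained with Toluidine Blue and counted. […] Values are mean ± SEM of 3 independent experiments, each in duplicate, with one-way ANOVA and Dunnett's test against vehicle.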

[4] = as §2; assay type: functional, cell-based, Homo sapiens; procedure, shortened: as §3
[5] = Cytotoxicity against patient-derived WK1 cells assessed as reduction in cell viability after 5 days by Alamar blue assay; assay type: functional, cell-based; conditions: Homo sapiens, WK1, 120 h
Procedure, shortened: (§4)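 The patient-derived glioblastoma lines were grown as stem cells under defined conditions to keep the phenotype and genotype of the resected tumours. Viability after treatment was read with Alamar blue.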

[6] = Antimigratory activity in patient-derived RN1 cells assessed as velocity of migration at 1 uM measured up to 20 hrs by wound scratch assay (reference value: 937 to 1174 micrometer/hr); assay type: functional, Homo sapiens; procedure, shortened: as §1
[7] = target: T1, Dual specificity tyrosine-phosphorylation-regulated kinase 2 (Homo sapiens, UniProt Q92630); assay: Inhibition of DYRK2 (unknown origin) using woodtide as substrate after 40 mins in presence of [gamma-33P]ATP by microbeta scintillation counting
T1 sequence (Q92630 whole entry): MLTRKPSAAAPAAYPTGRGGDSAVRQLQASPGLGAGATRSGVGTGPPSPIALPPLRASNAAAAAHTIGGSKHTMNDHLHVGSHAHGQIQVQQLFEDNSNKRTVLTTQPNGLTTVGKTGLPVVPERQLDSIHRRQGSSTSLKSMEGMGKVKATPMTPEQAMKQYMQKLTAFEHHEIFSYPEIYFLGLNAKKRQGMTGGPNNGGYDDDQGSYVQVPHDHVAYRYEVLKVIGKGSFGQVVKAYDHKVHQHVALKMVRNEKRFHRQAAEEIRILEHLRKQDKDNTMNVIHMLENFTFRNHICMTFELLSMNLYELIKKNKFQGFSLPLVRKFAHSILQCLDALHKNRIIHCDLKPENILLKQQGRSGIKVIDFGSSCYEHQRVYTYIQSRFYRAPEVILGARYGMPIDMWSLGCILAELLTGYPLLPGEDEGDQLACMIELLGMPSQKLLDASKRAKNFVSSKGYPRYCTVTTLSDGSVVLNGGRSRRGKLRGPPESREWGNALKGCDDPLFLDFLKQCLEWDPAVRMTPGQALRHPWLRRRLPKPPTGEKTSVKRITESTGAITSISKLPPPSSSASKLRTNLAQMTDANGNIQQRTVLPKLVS

[8] = test system: U-251; assay: Antimigratory activity in human U251 cells assessed as velocity of migration at 10 uM measured up to 20 hrs by wound scratch assay (reference value: 2159 to 2653 micrometer/hr); assay type: functional; procedure, shortened: as §1
[9] = test system: U-251; assay: Antimigratory activity in human U251 cells assessed as velocity of migration at 5 uM measured up to 20 hrs by wound scratch assay (reference value: 2159 to 2653 micrometer/hr); assay type: functional; procedure, shortened: as §1
[10] = species: Homo sapiens; assay: Inhibition of tubulin (unknown origin) polymerization
[11] = test system: U-251; assay: Antiinvasive activity in human U251 cells assessed as velocity of invasion at 1 uM measured up to 20 hrs by matrigel assay (reference value: 1151 to 1710 micrometer/hr); assay type: functional
[12] = target: Dual specificity tyrosine-phosphorylation-regulated kinase 1A (Homo sapiens, UniProt Q13627); assay: Inhibition of DYRK1A (unknown origin) using woodtide as substrate after 10 mins in presence of [gamma-33P]ATP by microbeta scintillation counting
[13] = test system: A 172; assay: Antiinvasive activity in human A172 cells assessed as velocity of invasion at 1 uM measured up to 20 hrs by matrigel assay (reference value: 2659 to 3047 micrometer/hr); assay type: functional
[14] = test system: A 172; assay: Cytotoxicity against human A172 cells assessed as reduction in cell viability after 3 days by Alamar blue assay; assay type: functional, cell-based; conditions: A 172, 72 h
[15] = test system: A 172; assay: Antiinvasive activity in human A172 cells assessed as velocity of invasion at 10 uM measured up to 20 hrs by matrigel assay (reference value: 2659 to 3047 micrometer/hr); assay type: functional
[16] = target: Dual specificity protein kinase CLK1 (Homo sapiens, UniProt P49759); assay: Inhibition of CLK1 (unknown origin) using KKGRSRSRSRSRSR as substrate after 40 mins in presence of [gamma-33P]ATP by microbeta scintillation counting
Procedure, shortened: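 CLK1 was assayed with RS peptide substrate at 100 µM ATP.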

[17] = Antimigratory activity in patient-derived RN1 cells assessed as velocity of migration at 5 uM measured up to 20 hrs by wound scratch assay (reference value: 937 to 1174 micrometer/hr); assay type: functional, Homo sapiens; procedure, shortened: as §1
[18] = Antimigratory activity in patient-derived RN1 cells assessed as velocity of migration at 10 uM measured up to 20 hrs by wound scratch assay (reference value: 937 to 1174 micrometer/hr); assay type: functional, Homo sapiens; procedure, shortened: as §1
[19] = test system: A 172; assay: Antimigratory activity in human A172 cells assessed as velocity of migration at 1 uM measured up to 20 hrs by wound scratch assay (reference value: 2650 to 3123 micrometer/hr); assay type: functional; procedure, shortened: as §1
[20] = test system: U-251; assay: Antiinvasive activity in human U251 cells assessed as velocity of invasion at 10 uM measured up to 20 hrs by matrigel assay (reference value: 1151 to 1710 micrometer/hr); assay type: functional
[21] = test system: A 172; assay: Antimigratory activity in human A172 cells assessed as velocity of migration at 10 uM measured up to 20 hrs by wound scratch assay (reference value: 2650 to 3123 micrometer/hr); assay type: functional; procedure, shortened: as §1
[22] = test system: U-251; assay: Antiinvasive activity in human U251 cells assessed as velocity of invasion at 5 uM measured up to 20 hrs by matrigel assay (reference value: 1151 to 1710 micrometer/hr); assay type: functional
[23] = target: Dual specificity tyrosine-phosphorylation-regulated kinase 1B (Homo sapiens, UniProt Q9Y463); assay: Inhibition of DYRK1B (unknown origin) using woodtide as substrate after 40 mins in presence of [gamma-33P]ATP by microbeta scintillation counting
[24] = Cytotoxicity against patient-derived SJH1 cells assessed as reduction in cell viability after 3 days by Alamar blue assay; assay type: functional, cell-based; conditions: Homo sapiens, SJH1, 72 h; procedure, shortened: as §4
[25] = test system: A 172; assay: Antiinvasive activity in human A172 cells assessed as velocity of invasion at 5 uM measured up to 20 hrs by matrigel assay (reference value: 2659 to 3047 micrometer/hr); assay type: functional
[26] = Cytotoxicity against patient-derived JK2 cells assessed as reduction in cell viability after 3 days by Alamar blue assay; assay type: functional, cell-based; conditions: Homo sapiens, JK2, 72 h; procedure, shortened: as §4
[27] = test system: U-251; assay: Antimigratory activity in human U251 cells assessed as velocity of migration at 1 uM measured up to 20 hrs by wound scratch assay (reference value: 2159 to 2653 micrometer/hr); assay type: functional; procedure, shortened: as §1
[28] = Cytotoxicity against patient-derived RN1 cells assessed as reduction in cell viability after 3 days by Alamar blue assay; assay type: functional, cell-based; conditions: Homo sapiens, RN1, 72 h; procedure, shortened: as §4
[29] = target: T2, Dual specificity tyrosine-phosphorylation-regulated kinase 3 (Homo sapiens, UniProt O43781); assay: Inhibition of full-length recombinant human GST-tagged DYRK3 expressed in Escherichia coli using woodtide as substrate after 30 mins in presence of [gamma-33P]ATP
T2 sequence (O43781 whole entry): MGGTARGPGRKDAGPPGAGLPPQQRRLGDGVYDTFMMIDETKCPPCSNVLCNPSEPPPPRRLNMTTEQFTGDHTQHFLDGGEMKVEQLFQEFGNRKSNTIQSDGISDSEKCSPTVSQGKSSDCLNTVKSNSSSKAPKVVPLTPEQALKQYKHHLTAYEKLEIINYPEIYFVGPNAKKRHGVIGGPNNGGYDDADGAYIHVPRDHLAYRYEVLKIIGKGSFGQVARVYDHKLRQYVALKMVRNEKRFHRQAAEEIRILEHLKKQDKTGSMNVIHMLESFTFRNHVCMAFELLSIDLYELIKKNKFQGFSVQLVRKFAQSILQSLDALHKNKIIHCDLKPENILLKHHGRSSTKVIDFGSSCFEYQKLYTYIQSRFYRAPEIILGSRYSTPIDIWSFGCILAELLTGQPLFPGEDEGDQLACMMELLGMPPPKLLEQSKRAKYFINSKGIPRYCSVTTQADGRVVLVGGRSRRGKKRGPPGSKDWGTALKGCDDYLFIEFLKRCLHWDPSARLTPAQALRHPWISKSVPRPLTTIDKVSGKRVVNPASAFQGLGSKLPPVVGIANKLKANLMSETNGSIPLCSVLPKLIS

[30] = target: T3, Dual specificity tyrosine-phosphorylation-regulated kinase 4 (Homo sapiens, UniProt Q9NR20); assay: Inhibition of full-length recombinant human GST-tagged DYRK4 expressed in baculovirus infected insect cells using DYRKtide as substrate after 5 mins in presence of [gamma-33P]ATP by liquid scintillation counting
T3 sequence (Q9NR20 whole entry): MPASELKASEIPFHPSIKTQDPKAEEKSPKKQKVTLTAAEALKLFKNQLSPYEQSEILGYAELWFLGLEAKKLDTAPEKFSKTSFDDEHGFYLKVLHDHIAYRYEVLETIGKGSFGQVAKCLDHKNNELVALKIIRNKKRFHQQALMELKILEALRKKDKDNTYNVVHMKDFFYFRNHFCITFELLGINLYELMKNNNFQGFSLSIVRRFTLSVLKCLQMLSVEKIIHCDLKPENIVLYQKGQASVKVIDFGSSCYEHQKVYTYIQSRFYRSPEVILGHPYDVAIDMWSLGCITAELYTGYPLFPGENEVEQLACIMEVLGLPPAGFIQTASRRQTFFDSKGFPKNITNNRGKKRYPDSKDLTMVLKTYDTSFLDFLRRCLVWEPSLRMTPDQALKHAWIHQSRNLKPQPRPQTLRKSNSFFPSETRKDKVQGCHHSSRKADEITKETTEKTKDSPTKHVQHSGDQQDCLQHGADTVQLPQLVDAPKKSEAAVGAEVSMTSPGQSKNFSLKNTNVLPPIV

Dual specificity protein kinase CLK1, sequence (P49759 whole entry): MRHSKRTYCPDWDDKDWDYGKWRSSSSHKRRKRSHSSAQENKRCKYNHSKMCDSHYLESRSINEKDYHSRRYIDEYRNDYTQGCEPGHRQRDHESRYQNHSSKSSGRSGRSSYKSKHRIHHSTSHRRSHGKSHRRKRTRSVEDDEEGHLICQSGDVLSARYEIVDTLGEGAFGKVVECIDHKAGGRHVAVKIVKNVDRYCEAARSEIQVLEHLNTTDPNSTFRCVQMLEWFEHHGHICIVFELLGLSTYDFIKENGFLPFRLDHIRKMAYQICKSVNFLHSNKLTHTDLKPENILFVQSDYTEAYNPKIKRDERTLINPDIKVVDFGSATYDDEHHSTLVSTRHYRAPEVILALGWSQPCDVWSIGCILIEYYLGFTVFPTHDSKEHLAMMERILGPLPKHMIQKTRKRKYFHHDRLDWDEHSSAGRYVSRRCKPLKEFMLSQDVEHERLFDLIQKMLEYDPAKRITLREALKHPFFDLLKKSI
Dual specificity tyrosine-phosphorylation-regulated kinase 1B, sequence (Q9Y463 whole entry): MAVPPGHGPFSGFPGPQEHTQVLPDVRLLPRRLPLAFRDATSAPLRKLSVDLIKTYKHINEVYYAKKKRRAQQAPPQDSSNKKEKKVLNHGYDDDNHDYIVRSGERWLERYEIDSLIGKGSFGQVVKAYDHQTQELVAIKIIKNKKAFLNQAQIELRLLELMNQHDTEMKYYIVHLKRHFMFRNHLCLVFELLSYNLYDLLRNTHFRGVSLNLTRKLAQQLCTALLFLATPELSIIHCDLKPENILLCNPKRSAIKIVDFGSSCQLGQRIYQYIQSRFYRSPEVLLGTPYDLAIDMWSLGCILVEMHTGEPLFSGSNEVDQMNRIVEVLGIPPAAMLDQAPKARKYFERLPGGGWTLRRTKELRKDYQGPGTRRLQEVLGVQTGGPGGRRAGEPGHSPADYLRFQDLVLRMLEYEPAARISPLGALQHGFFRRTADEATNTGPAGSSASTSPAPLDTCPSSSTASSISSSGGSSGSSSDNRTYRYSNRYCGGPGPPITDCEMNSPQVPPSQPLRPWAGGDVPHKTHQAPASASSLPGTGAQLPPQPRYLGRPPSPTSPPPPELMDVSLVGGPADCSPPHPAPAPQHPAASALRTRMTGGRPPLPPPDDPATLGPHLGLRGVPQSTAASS

- EC50 [4]: 2100 nM
- IC50 [7]: 536 nM
- inhibition [10]: inactive
- IC50 [12]: 6.6 nM
- IC50 [16]: 35 nM
- IC50 [23]: 38 nM
SMILES: CC(=O)Nc1ccc(-c2cnc3[nH]cc(-c4ccc(O)cc4)c3c2)cc1
- Activity [1]: 2296 um/hr
- EC50 [2]: 1600 to 4600 nM
- Activity [3]: Dose-dependent effect
- EC50 [5]: 900 nM
- Activity [6]: 332 um/hr
- Activity [8]: 111 um/hr
- Activity [9]: 173 um/hr
- Activity [11]: 736 um/hr
- Activity [13]: 2731 um/hr
- EC50 [14]: 1600 to 4600 nM
- Activity [15]: 1718 um/hr
- Activity [17]: 210 um/hr
- Activity [18]: 196 um/hr
- Activity [19]: 2891 um/hr
- Activity [20]: -118 um/hr
- Activity [21]: 651 um/hr
- Activity [22]: 34 um/hr
- EC50 [24]: 5100 nM
- Activity [25]: 2027 um/hr
- EC50 [26]: 8600 nM
- Activity [27]: 1125 um/hr
- EC50 [28]: 2100 nM

SMILES: COc1ccc2c(c1)[nH]c1c(C)nccc12 [HARMINE]
- IC50 [29]: 410 nM
- IC50 [30]: 80000 nM

— ChEMBL document CHEMBL4007420, “Structural Optimization and Pharmacological Evaluation of Inhibitors Targeting Dual-Specificity Tyrosine Phosphorylation-Regulated Kinases (DYRK) and CDC-like kinases (CLK) in Glioblastoma” (J Med Chem, 2017)
